The term inhibition denotes the percentage by which the read-out fell short of the control.

Assay [1] has as its system Yersinia pseudotuberculosis. The assay is described as follows: Effect on T3S in Yersinia pseudotuberculosis 3 pIB29 assessed as inhibition of light emission at 50 uM by luciferase reporter gene assay. A digest of the protocol: (§1)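 Strain YPIII-pIB29 (yopE-luxAB transcriptional fusion, lacking YopH), grown overnight at ambient temperature in BHI with 5 mM EGTA and 20 mM MgCl2 to deplete calcium, then adjusted to OD600 0.15-0.25. Compounds in DMSO (≤1% final) at 100, 50, 20 or 10 µM final, in triplicate. Plates shaken 1 h at ambient temperature, then 2 h at 37 °C. Decanal added within 30 min and luminescence read at once. Result is % inhibition of light versus control.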

Assay [2] deals with Tyrosine-protein phosphatase YopH (Yersinia pseudotuberculosis serotype I (strain IP32953)) (UniProt P08538). The assay can be described thus: Inhibition of Yersinia pseudotuberculosis YP3-pIB102 YopH at 20 uM. A digest of the protocol:
(§2)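 Strain YPIII-pIB102 grown overnight at 26 °C in BHI with 25 µg/ml chloramphenicol. Diluted to OD600 0.08 in calcium-depleted BHI (5 mM EGTA, 20 mM MgCl2), with compound at 100, 50, 20 or 10 µM, and shaken 2 h at 37 °C. Culture aliquot added to 25 mM p-nitrophenyl phosphate, 40 mM MES pH 5.0 and 1.6 mM DTT for 15 min at 37 °C. Stopped with NaOH and read at A405. Triplicates; result is % inhibition of secreted YopH activity.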

For assay [3] the target is unchanged. The assay can be described thus: Inhibition of Yersinia pseudotuberculosis YP3-pIB102 YopH at 50 uM. A digest of the protocol: as §2
Assay [4] shares this target. The assay can be described thus: Inhibition of Yersinia pseudotuberculosis YP3-pIB102 YopH at 10 uM. A digest of the protocol: as §2
Assay [5] relates to Yersinia pseudotuberculosis. The assay can be described thus: Growth inhibition of Yersinia pseudotuberculosis. The format is functional, organism-based. A digest of the protocol: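 Wild-type YPIII-pIB102 diluted to OD600 0.05-0.1 in BHI with 2.5 mM CaCl2. Grown at 37 °C with shaking, with compound at 10, 20, 50 or 100 µM. Absorbance read at 600 nm periodically, or at 595 nm hourly, over six hours and compared with the control growth curve.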

Assay [6] concerns Yersinia pseudotuberculosis. The assay can be described thus: Effect on T3S in Yersinia pseudotuberculosis 3 pIB29 assessed as inhibition of light emission at 20 uM by luciferase reporter gene assay. A digest of the protocol:
as §1

Assay [7] concerns Yersinia pseudotuberculosis. The assay can be described thus: Effect on T3S in Yersinia pseudotuberculosis 3 pIB29 assessed as inhibition of light emission at 10 uM by luciferase reporter gene assay. A digest of the protocol: as §1
Assay [8] relates to Yersinia pseudotuberculosis. The assay can be described thus: Effect on T3S in Yersinia pseudotuberculosis 3 pIB29 assessed as inhibition of light emission at 100 uM by luciferase reporter gene assay. A digest of the protocol: as §1
In general terms: A reporter such as luciferase makes a cellular process visible.

Assay [9] has as its target Tyrosine-protein phosphatase YopH (Yersinia pseudotuberculosis serotype I (strain IP32953)) (UniProt P08538). The assay can be described thus: Inhibition of Yersinia pseudotuberculosis YP3-pIB102 YopH at 100 uM. The method, boiled down:
as §2

Active and inactive are the calls of the source. No cut-off for these calls is given here.

Tyrosine-protein phosphatase YopH (Yersinia pseudotuberculosis serotype I (strain IP32953)), sequence (P08538 whole entry): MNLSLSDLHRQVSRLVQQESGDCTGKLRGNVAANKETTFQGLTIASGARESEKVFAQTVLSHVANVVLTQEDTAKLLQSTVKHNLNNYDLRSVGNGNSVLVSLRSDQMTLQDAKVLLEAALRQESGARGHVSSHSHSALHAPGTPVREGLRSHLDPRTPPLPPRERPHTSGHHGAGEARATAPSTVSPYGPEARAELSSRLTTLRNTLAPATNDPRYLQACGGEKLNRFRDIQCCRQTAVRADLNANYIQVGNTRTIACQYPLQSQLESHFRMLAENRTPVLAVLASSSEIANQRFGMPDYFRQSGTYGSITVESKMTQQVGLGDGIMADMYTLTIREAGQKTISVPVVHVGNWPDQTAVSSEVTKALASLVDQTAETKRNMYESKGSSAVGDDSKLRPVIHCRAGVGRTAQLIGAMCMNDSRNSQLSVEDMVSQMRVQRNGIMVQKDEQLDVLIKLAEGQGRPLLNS

On to `O=C(Nc1ccc(Cl)c(Cl)c1)c1cc(Cl)ccc1NS(=O)(=O)c1cccc2nsnc12`, for which the inhibition in assay [1] worked out at 69%; in assay [2], 62%; in assay [3] it was 66%; in [4] it was 19%; in [6], 68%; in [7] it was 48%. For the same molecule, the inhibition in assay [8] came to 62%; in assay [9], 63%. Also, in assay [5], the outcome was inactive.

The record behind these values is ChEMBL document CHEMBL1137500, “Inhibitors of type III secretion in Yersinia: design, synthesis and multivariate QSAR of 2-arylsulfonylamino-benzanilides” (Bioorg Med Chem, 2007).
